Assay results as given in ChEMBL document CHEMBL1128737, “Inhibition of herpes simplex virus type 1 helicase-primase by (dichloroanilino)purines and -pyrimidines” (J Med Chem, 1995).

Assays:
HeLa [1] = assay: Inhibition of HSV-1 DNA synthesis in virus-infected HeLa cells; format: functional, cell-based; conditions: Homo sapiens
Method in brief: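 HeLa cells (2 × 10^4/well) grown 24 h at 37 °C, infected with HSV1 KOS, adsorbed 90 min. Serial compound dilutions in DMEM/2% FCS added to duplicate wells for 24 h.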

HeLa [2] = assay: Inhibition of [3H]thymidine incorporation into the DNA of uninfected HeLa cells; format: functional, cell-based; conditions: Homo sapiens
Method in brief: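 Uninfected HeLa cells (3 × 10^6/well) in DMEM/10% FCS grown 24 h, then given serial compound dilutions or DMSO in duplicate for a further 24 h at 37 °C. [3H]thymidine (1 μCi/mL) added for 3 h, followed by NaOH lysis, 5% TCA precipitation, filter collection and scintillation counting.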

[3] = target: T1, DNA helicase/primase complex protein (Herpes simplex virus (type 1 / strain 17)) (UniProt P10236); assay: (§1) Inhibition against the primase activity of HSV-1 helicase-primase at a concentration 200 micro/mL; conditions: Human alphaherpesvirus 1
T1 sequence (whole entry): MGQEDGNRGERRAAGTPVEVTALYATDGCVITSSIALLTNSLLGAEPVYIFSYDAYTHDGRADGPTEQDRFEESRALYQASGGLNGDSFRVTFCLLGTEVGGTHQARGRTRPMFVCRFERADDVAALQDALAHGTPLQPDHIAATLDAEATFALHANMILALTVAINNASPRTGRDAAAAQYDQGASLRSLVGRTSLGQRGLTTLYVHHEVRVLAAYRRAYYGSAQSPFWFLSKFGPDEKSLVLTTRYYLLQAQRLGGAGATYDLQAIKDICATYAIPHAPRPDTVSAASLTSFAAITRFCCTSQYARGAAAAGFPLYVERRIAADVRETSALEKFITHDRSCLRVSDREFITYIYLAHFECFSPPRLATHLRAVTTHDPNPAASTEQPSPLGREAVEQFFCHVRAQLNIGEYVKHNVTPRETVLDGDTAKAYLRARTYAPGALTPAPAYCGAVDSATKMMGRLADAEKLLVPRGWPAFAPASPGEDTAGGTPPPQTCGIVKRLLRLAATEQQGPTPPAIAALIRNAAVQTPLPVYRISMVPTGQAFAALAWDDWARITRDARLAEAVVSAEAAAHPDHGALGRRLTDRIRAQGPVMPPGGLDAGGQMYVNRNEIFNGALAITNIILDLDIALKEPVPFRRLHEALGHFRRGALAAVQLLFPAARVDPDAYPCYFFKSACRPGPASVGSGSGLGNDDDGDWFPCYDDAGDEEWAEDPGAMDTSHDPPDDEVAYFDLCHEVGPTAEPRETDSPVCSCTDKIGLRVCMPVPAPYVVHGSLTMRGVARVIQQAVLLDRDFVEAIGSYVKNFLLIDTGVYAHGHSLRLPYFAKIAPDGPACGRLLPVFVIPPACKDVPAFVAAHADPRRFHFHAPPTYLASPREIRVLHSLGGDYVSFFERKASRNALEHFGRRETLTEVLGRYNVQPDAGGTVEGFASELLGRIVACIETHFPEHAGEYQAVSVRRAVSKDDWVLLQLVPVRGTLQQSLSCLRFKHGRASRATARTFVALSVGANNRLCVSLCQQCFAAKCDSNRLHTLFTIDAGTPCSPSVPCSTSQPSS

DNA replication helicase = DNA replication helicase (Human herpesvirus 1, UniProt P10189); assay: Inhibition against DNA-Dependent GTPase activity of two-subunit recombinant HSV-1 helicase-primase
Sequence of DNA replication helicase (P10189 whole entry, looked up): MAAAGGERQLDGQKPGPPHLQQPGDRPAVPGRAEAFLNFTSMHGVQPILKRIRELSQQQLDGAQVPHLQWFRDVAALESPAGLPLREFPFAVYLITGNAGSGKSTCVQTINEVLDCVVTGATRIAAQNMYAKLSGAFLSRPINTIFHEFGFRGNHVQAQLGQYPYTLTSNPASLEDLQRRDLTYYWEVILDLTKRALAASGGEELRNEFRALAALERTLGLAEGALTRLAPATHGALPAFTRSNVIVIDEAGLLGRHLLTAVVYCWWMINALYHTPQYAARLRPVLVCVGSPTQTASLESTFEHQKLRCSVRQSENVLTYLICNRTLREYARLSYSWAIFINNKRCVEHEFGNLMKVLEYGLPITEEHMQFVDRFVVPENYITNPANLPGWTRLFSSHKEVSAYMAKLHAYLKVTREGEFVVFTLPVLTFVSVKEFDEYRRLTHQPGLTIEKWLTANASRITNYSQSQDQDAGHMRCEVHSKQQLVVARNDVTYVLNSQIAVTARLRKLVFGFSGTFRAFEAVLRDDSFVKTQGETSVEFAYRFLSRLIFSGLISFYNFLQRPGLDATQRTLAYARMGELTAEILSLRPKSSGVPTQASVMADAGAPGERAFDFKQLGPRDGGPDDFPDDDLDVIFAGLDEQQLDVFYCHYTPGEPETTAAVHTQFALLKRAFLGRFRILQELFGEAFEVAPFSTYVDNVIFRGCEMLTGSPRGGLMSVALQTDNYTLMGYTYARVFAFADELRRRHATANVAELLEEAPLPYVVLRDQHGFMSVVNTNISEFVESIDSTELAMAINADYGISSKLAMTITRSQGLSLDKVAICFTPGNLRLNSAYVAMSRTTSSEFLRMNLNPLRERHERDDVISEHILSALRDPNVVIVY

[4] = target: T1, DNA helicase/primase complex protein (Herpes simplex virus (type 1 / strain 17)); assay: Inhibition against DNA-Dependent ATPase activity of HSV-1 helicase-primase in HSV-1-infected CV-1 cells; format: cell-based; design: concentration or dose not given beside the values; conditions: concentration not given here
Method in brief: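 Three-subunit helicase-primase purified from HSV1-infected CV-1 cells, 15 units. DNA-dependent NTPase run with 1 mM ATP and 2 μg activated DNA, compounds in 5% DMSO, 20 min at 34 °C. Orthophosphate read with acidic molybdate-malachite green at 650 nm. Done in duplicate, averaged over at least two independent experiments.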

[5] = target: T1, DNA helicase/primase complex protein (Herpes simplex virus (type 1 / strain 17)); assay: as §1; format: functional; conditions: Human alphaherpesvirus 1
[6] = target: T2, DNA helicase/primase complex protein (Herpes simplex virus (type 1 / strain 17), UniProt P10236); assay: (§2) Inhibition against Primase by coupled primase-DNA polymerase-I assay with the two subunit recombinant HSV-1 helicase primase; design: species or system Human alphaherpesvirus 1
T2 sequence (P10236 whole entry): T1 sequence (whole entry)
Method in brief: (§3)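 Two-subunit baculovirus enzyme (1 unit) coupled to 1 unit E. coli Klenow. Buffer: 50 mM Tris·HCl pH 8.7, 3.5 mM MgCl2, 10% glycerol, 100 μg/mL BSA. Inhibitors in DMSO at 0.5% final, screened at 200 μg/mL. Run 60 min at 34 °C; EDTA quench; polymer isolated on G50 and counted. Duplicates.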

[7] = target: T2, DNA helicase/primase complex protein; assay: as §2; format: functional, Human alphaherpesvirus 1; method in brief: as §3

| Compound | IC50 (HeLa [1]) | IC50 (HeLa [2]) | inhibition [4] | further results |
| --- | --- | --- | --- | --- |
| Nc1nc(Nc2cc(Cl)cc(Cl)c2)nc2c1ncn2COCCO | 12.9 µM | 2.5 µM | – | – |
| O=c1[nH]c(Nc2cc(Cl)cc(Cl)c2)nc2c1ncn2[C@H]1C[C@H](O)[C@@H](CO)O1 | 190 µM | 32 µM | – | – |
| Nc1[nH]c(Nc2ccc(Cl)c(Cl)c2)nc2ncnc1-2 | 75 µM | 15 µM | – | inhibition [3]: 94%; IC50 (DNA replication helicase): 850 µM |
| Cc1ccc(Nc2nc(O)c3[nH]cnc3n2)cc1 | – | – | 0% | – |
| O=c1[nH]c(Nc2cc(Cl)cc(Cl)c2)nc2c1ncn2COC(CO)CO | 91 µM | 22.9 µM | – | – |
| Oc1[nH]c(Nc2ccc3c(c2)CCC3)nc2ncnc1-2 | – | – | 0% | – |
| OCCOCn1cnc2c(Cl)nc(Nc3cc(Cl)cc(Cl)c3)nc21 | 5 µM | 7.4 µM | – | – |
| Oc1[nH]c(Nc2cccc(Cl)c2)nc2ncnc1-2 | – | – | 60% | – |
| Nc1[nH]c(Nc2cc(Cl)cc(Cl)c2)nc2ncnc1-2 | 69 µM | 21 µM | – | inhibition [3]: 93% |
| Nc1nc(Nc2cc(Cl)cc(Cl)c2)nc2c1ncn2COC(CO)CO | 61.6 µM | 5.5 µM | – | – |
| Nc1nc(Cl)cc(Nc2cc(Cl)cc(Cl)c2)n1 | 45 µM | 23 µM | – | inhibition [3]: 92% |
| Nc1nc(Nc2cc(Cl)cc(Cl)c2)nc2nc[nH]c12 | – | – | – | IC50 (DNA replication helicase): 920 µM |
| Oc1[nH]c(Nc2ccc(F)c(Cl)c2)nc2ncnc1-2 | – | – | 96% | – |
| Oc1[nH]c(Nc2ccc(F)c(F)c2)nc2ncnc1-2 | – | – | 73% | – |
| OC[C@H]1O[C@@H](n2cnc3c(Cl)nc(Nc4cc(Cl)cc(Cl)c4)nc32)C[C@@H]1O | 23 µM | 2.7 µM | – | – |
| Oc1[nH]c(Nc2ccc(F)cc2)nc2ncnc1-2 | – | – | 5% | – |
| Oc1ccc(Nc2nc(O)c3[nH]cnc3n2)cc1 | – | – | 17% | – |

| Compound | IC50 (HeLa [1]) | IC50 (HeLa [2]) | inhibition [4] | further results |
| --- | --- | --- | --- | --- |
| Oc1cc(Nc2cc(Cl)cc(Cl)c2)nc(O)n1 | – | – | – | inhibition [3]: 46%; IC50 (DNA replication helicase): > 2000 µM |
| O=c1[nH]c(Nc2cc(Cl)cc(Cl)c2)nc2nc[nH]c12 | – | – | – | IC50 (DNA replication helicase): 910 µM |
| Nc1nc(O)cc(Nc2cc(Cl)cc(Cl)c2)n1 | – | – | – | inhibition [3]: 34% |
| Oc1[nH]c(Nc2cc(Cl)cc(Cl)c2)nc2ncnc1-2 | > 200 µM | > 200 µM | 70% | inhibition [5]: 94% |
| CCc1cccc(Nc2nc(O)c3[nH]cnc3n2)c1 | – | – | 42% | – |
| Oc1[nH]c(Nc2ccc(Br)cc2)nc2ncnc1-2 | – | – | 40% | – |
| O=c1[nH]c(Nc2cc(Cl)cc(Cl)c2)nc2c1ncn2COCCO | 14.4 µM | 23.4 µM | – | – |
| Oc1[nH]c(Nc2ccccc2)nc2ncnc1-2 | – | – | 0% | – |
| Nc1nc(Cl)cc(Nc2ccc(Cl)c(Cl)c2)n1 | 62 µM | 25 µM | – | inhibition [3]: 98%; IC50 [6]: 8.7 µM |
| Nc1nc(Nc2cc(Cl)cc(Cl)c2)cc(=O)[nH]1 | – | – | – | IC50 (DNA replication helicase): 770 µM |
| O=c1[nH]c(Nc2cccc(C(F)(F)F)c2)nc2[nH]cnc12 | – | – | 13% | – |
| Oc1[nH]c(Nc2ccc(Cl)c(Cl)c2)nc2ncnc1-2 | > 200 µM | 250 µM | 98% | IC50 [7]: 59 µM; inhibition [5]: 89%; IC50 (DNA replication helicase): 880 µM |
| Oc1cc(Nc2ccc(Cl)c(Cl)c2)nc(O)n1 | – | – | – | inhibition [3]: 30%; IC50 (DNA replication helicase): > 2000 µM |
| Nc1nc(O)cc(Nc2ccc(Cl)c(Cl)c2)n1 | – | – | – | inhibition [3]: 44%; IC50 (DNA replication helicase): 850 µM |
| Nc1nc2c(ncn2COCCO)c(=O)[nH]1 [ACYCLOVIR] | 1.9 µM | > 200 µM | – | – |
| Nc1nc(Nc2cc(Cl)cc(Cl)c2)nc2c1ncn2[C@H]1C[C@H](O)[C@@H](CO)O1 | 49 µM | 0.4 µM | – | – |
